# Published values of several laboratories.
# Each line is one published result; the experiments were not run side by side.
# Target: Cyclin-dependent kinase 17 (CDK17, Homo sapiens, UniProt Q00537)
SMILES,test,conditions,remaining binding [%]
COc1ccnn2ncc(-c3ccnc(N(C)C)n3)c12,binding,1 µM,100
C[C@@H]1CN(c2cc(-c3n[nH]c4ccc(OC5(C)CC5)cc34)ncn2)C[C@H](C)O1,"cell-free assay, competition with immobilised ligand",0.1 µM,89
N[C@H]1CCN(c2nccc(-c3cnn4ncccc34)n2)C1,binding,1 µM,100
COc1ccc2c(c1)O[C@H](c1ccc(OC)c(OC)c1)C[C@@H]2NC(=O)C1(c2ccc3c(c2)OC(F)(F)O3)CC1,"cell-free assay, competition with immobilised ligand",1 µM,100
COc1cnc(Nc2cccc(S(N)(=O)=O)c2)nc1N1CCN(c2ccccc2)CC1,"binding, competition with immobilised ligand",1 µM,100
CC(=O)N1CCC(c2ccc(C(=O)NC(=N)N)cc2C(F)(F)F)CC1,"cell-free assay, competition with immobilised ligand",1 µM,100
C=CC(=O)N1CCC(C(=O)NCC(=O)N2CCN(c3nc(-c4cnc(N)nc4C(F)F)nc(N4CCOCC4)n3)CC2)CC1,"binding, competition with immobilised ligand",1 µM,89
Cc1c(NC(=O)c2cc(C(N)=O)nc3cc(F)ccc23)c(C(F)(F)F)nn1Cc1ccc(C(C)(C)C)cc1,"cell-free assay, competition with immobilised ligand",1 µM,100
O=C(c1ccc(Nc2ncc(Cl)c(-c3ccc(Cl)s3)n2)cc1)N1CCC(N2CCCC2)CC1,"binding, competition with immobilised ligand",1 µM,1.8
C[C@H](NC(=O)c1cnc2n1[C@](C)(Cc1ccc(C#N)cc1)C(=O)N2c1cc(Cl)c(F)c(Cl)c1)C(=O)NC1(c2ccccn2)CC1,"cell-free assay, competition with immobilised ligand",1 µM,100
c1cncc(-c2cccc(Nc3nccc(NC4CCCCC4)n3)c2)c1,"binding, competition with immobilised ligand",10 µM,72
O=C(c1ccc(Nc2ncc(Cl)c(-c3cc4ccccc4s3)n2)cc1)N1CCC(N2CCCC2)CC1,"binding, competition with immobilised ligand",1 µM,0
CN(c1nccc(-c2cnn3ncccc23)n1)C1CC1,binding,1 µM,100
O=C(NCC1CCOCC1)c1n[nH]cc1NC(=O)c1c(F)cccc1F,"binding, competition with immobilised ligand",1 µM,66
Cc1cnn2ncc(-c3ccnc(N(C)C)n3)c2c1,binding,1 µM,100
CC1=C(C#N)[C@@H](c2ccc3[nH]nc(C)c3c2)C(C#N)=C(c2ccc(Cl)cc2)N1,"cell-free assay, competition with immobilised ligand",1 µM,87.2
c1cnn2ncc(-c3ccnc(N4CCC45COC5)n3)c2c1,binding,1 µM,87
COc1cnc(Nc2cccc(S(N)(=O)=O)c2)nc1N1CCN(c2ccccc2)C(=O)C1,"binding, competition with immobilised ligand",1 µM,100
F[C@@H]1CCN(c2nccc(-c3cnn4ncccc34)n2)C1,binding,1 µM,100
O=C(NCCCN1CCOCC1)c1ccc(Nc2ncc(Cl)c(-c3ccc(Cl)s3)n2)cc1,"binding, competition with immobilised ligand",1 µM,31
